Activity calls are given as the source filed them. The calls are words filed in the database; no cut-off is given here.
Experiments:
[1] = Cytotoxicity against human HuH7 cells after 72 hrs by SRB assay; type: functional, cell-based; conditions: Huh-7, 72 h
How it was run: (§1)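 Cells kept in DMEM with 10% FCS and penicillin/streptomycin at 37°C, 5% CO2. 2000–3000 cells/well were seeded, and medium was refreshed the next day. DMSO solutions were added over 2.5–40 µM with matched DMSO-only controls for 72 h. Cells were then TCA-fixed, stained with 0.4% SRB in 1% acetic acid, solubilized in 10 mM Tris pH 8 and read at 515 nm. Data were normalized to DMSO wells and expressed as mean ±SD.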

MCF7 = experiment: Cytotoxicity against human MCF7 cells after 72 hrs by SRB assay; type: functional, cell-based; conditions: MCF7, 72 h; how it was run: as §1
[2] = Cytotoxicity against human HCT116 cells after 72 hrs by SRB assay; type: functional, cell-based; conditions: HCT-116, 72 h; how it was run: as §1
Huh-7 [3] = experiment: Induction of cell death in human HuH7 cells assessed as induction of intracytoplasmic vacuoles at cytotoxic IC50 level after 72 hrs by inverted light microscopy; type: functional, cell-based
How it was run: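 They were viewed under an inverted light microscope at 20× for death morphology, including intracytoplasmic vacuoles.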

Huh-7 [4] = experiment: Induction of cell death in human HuH7 cells assessed as nuclear condensation at cytotoxic IC50 level after 72 hrs by Hoechst 33258 staining based […]; type: functional
How it was run: (§2)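 Cells were washed in cold PBS, fixed 10 min in cold methanol and stained with Hoechst 33258 at 3 µg/mL for 5 min in the dark. Nuclear condensation and fragmentation were examined by fluorescence microscopy at 40×.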

Huh-7 [5] = experiment: Induction of cell death in human HuH7 cells assessed as DNA fragmentation at cytotoxic IC50 level after 72 hrs by Hoechst 33258 staining based […]; type: functional; how it was run: as §2
Huh-7 [6] = experiment: Induction of autophagy in human HuH7 cells assessed as increase in LC3-2 formation at cytotoxic IC50 level after 72 hrs by Western blotting method; type: functional, cell-based
[7] = Induction of cell cycle arrest in human Mahlavu cells assessed as accumulation at G0/G1 phase at cytotoxic IC50 level after 48 hrs by propidium iodide staining based FACS method; type: functional
[8] = Induction of cell cycle arrest in human Mahlavu cells assessed as accumulation at S phase at cytotoxic IC50 level after 48 hrs by propidium iodide staining based FACS method; type: functional
[9] = Induction of cell cycle arrest in human Mahlavu cells assessed as accumulation at G2/M phase at cytotoxic IC50 level after 48 hrs by propidium iodide staining based FACS method; type: functional
[10] = Induction of cell cycle arrest in human HuH7 cells assessed as accumulation at G0/G1 phase at cytotoxic IC50 level after 48 hrs by propidium iodide staining based FACS method; type: functional, Huh-7
How it was run: (§3)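 Huh7 cells were seeded at 150,000–300,000 per 100-mm dish and left 24 h. […] Cells were stained with a propidium iodide-containing cell cycle reagent, and subG1, G0/G1, S and G2/M fractions were scored by flow cytometry.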

[11] = Induction of cell cycle arrest in human HuH7 cells assessed as accumulation at S phase at cytotoxic IC50 level after 48 hrs by propidium iodide staining based FACS method; type: functional, Huh-7; how it was run: as §3
[12] = Induction of cell cycle arrest in human HuH7 cells assessed as accumulation at G2/M phase at cytotoxic IC50 level after 48 hrs by propidium iodide staining based FACS method; type: functional, Huh-7; how it was run: as §3

In the case of `Cc1ccc(-c2cc(C(=O)N3CCN(c4ccc(C(F)(F)F)cn4)CC3)nn2-c2ccc3ccccc3n2)cc1`, the IC50 [1] is reported as 20.9 µM, the IC50 (MCF7) is reported as 44.7 µM and the IC50 [2] is reported as 17 µM.
For `Cc1ccc(-c2cc(C(=O)N3CCN(c4cccc(C(F)(F)F)n4)CC3)nn2-c2ccc3ccccc3n2)cc1`, the IC50 [1] was 10.2 µM, the IC50 (MCF7) was 11.4 µM and the IC50 [2] was 9.4 µM.
In the case of `Cc1ccc(-c2cc(C(=O)N3CCN(c4ncccc4C#N)CC3)nn2-c2ccc3ccccc3n2)cc1`, the IC50 [1] is reported as 21.5 µM, the IC50 (MCF7) is reported as 79.5 µM and the IC50 [2] is reported as 39.4 µM.
`CC[C@@]1(O)C(=O)OCc2c1cc1n(c2=O)Cc2cc3ccccc3nc2-1` [CAMPTOTHECIN] gave an IC50 [1] of 0.004 µM, an IC50 (MCF7) of 0.0006 µM and an IC50 [2] of 0.00015 µM.
With `Cc1ccc(-c2cc(C(=O)N3CCN(c4ccncc4)CC3)nn2-c2ccc3ccccc3n2)cc1` the IC50 [1] was 7.8 µM, the IC50 (MCF7) was 4.7 µM and the IC50 [2] was 7.1 µM. The Activity (Huh-7 [3]) was “Active”, the Activity (Huh-7 [4]) was “Active” and the Activity (Huh-7 [5]) was “Active”. For the same compound, the Activity (Huh-7 [6]) was “Active”, the Activity [7] was 52.9% and the Activity [8] was 17%. The Activity [9] was 24.4%, the Activity [10] was 57.2% and the Activity [11] was 7.2%. It also gave an Activity [12] of 33%.
For `Cc1ccc(-c2cc(C(=O)N3CCN(c4ncc(C(F)(F)F)cc4Cl)CC3)nn2-c2ccc3ccccc3n2)cc1`, the IC50 [1] was 8 µM, the IC50 (MCF7) was 48 µM and the IC50 [2] was 13.3 µM.
Work on `Cc1ccc(-c2cc(C(=O)NCc3cccnc3)nn2-c2ccc3ccccc3n2)cc1` yielded an IC50 [1] of 14.1 µM, an IC50 (MCF7) of 19 µM and an IC50 [2] of 11.2 µM. For the same compound, the Activity (Huh-7 [3]) was “Active”, the Activity (Huh-7 [4]) was “Active” and the Activity (Huh-7 [5]) was “Active”. For the same compound, the Activity (Huh-7 [6]) was “Active”, the Activity [7] was 56.1% and the Activity [8] was 14%. For the same compound, the Activity [9] was 28.5%, the Activity [10] was 56.1% and the Activity [11] was 10.5%. For the same compound, the Activity [12] was 32.3%.
`Cc1ccc(-c2cc(C(=O)Nc3ccc(Cl)nc3Cl)nn2-c2ccc3ccccc3n2)cc1` gave an IC50 [1] of 14 µM, an IC50 (MCF7) of 12.7 µM and an IC50 [2] of 7.9 µM.
Work on `Cc1ccc(-c2cc(C(=O)N3CCN(c4ncccc4C(F)(F)F)CC3)nn2-c2ccc3ccccc3n2)cc1` yielded an IC50 [1] of 12.7 µM, an IC50 (MCF7) of 5.8 µM and an IC50 [2] of 9.7 µM.
For `Cc1ccc(-c2cc(C(=O)N3CCN(c4ccccn4)CC3)nn2-c2ccc3ccccc3n2)cc1`, the IC50 [1] was 4.8 µM, the IC50 (MCF7) was 12 µM and the IC50 [2] was 5.1 µM.
In the case of `Cc1ccc(-c2cc(C(=O)N3CCN(c4c(Cl)cncc4Cl)CC3)nn2-c2ccc3ccccc3n2)cc1`, the IC50 [1] is reported as 4.6 µM, the IC50 (MCF7) is reported as 9.7 µM and the IC50 [2] is reported as 4.8 µM.
Work on `Cc1ccc(-c2cc(C(=O)Nc3ccncc3)nn2-c2ccc3ccccc3n2)cc1` yielded an IC50 [1] of 8 µM, an IC50 (MCF7) of 15.4 µM and an IC50 [2] of 8.1 µM.
With `Cc1ccc(-c2cc(C(=O)Nc3ccncc3Br)nn2-c2ccc3ccccc3n2)cc1` the IC50 [1] was 13.1 µM, the IC50 (MCF7) was 11 µM and the IC50 [2] was 15.5 µM.
In the case of `COc1ncccc1NC(=O)c1cc(-c2ccc(C)cc2)n(-c2ccc3ccccc3n2)n1`, the IC50 [1] is reported as 7.9 µM, the IC50 (MCF7) is reported as 30.2 µM and the IC50 [2] is reported as 15.7 µM.
In the case of `Cc1ccc(-c2cc(C(=O)Nc3ncc(Br)cc3Br)nn2-c2ccc3ccccc3n2)cc1`, the IC50 [1] is reported as 11.5 µM, the IC50 (MCF7) is reported as 16.9 µM and the IC50 [2] is reported as 9.6 µM.
